How the values were obtained:
[1] = target: T1, Peptidyl-prolyl cis-trans isomerase FKBP5 (Homo sapiens, UniProt Q13451); assay: (§1) Displacement of fluorescent tracer 5-(3-(4-((1S,5S,6S)-10-(3,5-dichlorophenylsulfonyl)-2-oxo-3-(pyridin-3-ylmethyl)-3,10-diazabicyclo[4.3.1]decan-5-yl)-1H-1,2,3-triazol-1-yl)propylcarbamoyl)-2-(6-(dimethylamino)-3-(dimethyliminio)-3H-xanthen-9-yl)benzoate from recombinant full length C-terminal FLAG-tagged FKBP51 (unknown origin) expressed in Escherichia coli BL21 (DE3) cells incubated for 30 mins by fluorescence polarisation competition binding assay
T1 sequence (Q13451 whole entry): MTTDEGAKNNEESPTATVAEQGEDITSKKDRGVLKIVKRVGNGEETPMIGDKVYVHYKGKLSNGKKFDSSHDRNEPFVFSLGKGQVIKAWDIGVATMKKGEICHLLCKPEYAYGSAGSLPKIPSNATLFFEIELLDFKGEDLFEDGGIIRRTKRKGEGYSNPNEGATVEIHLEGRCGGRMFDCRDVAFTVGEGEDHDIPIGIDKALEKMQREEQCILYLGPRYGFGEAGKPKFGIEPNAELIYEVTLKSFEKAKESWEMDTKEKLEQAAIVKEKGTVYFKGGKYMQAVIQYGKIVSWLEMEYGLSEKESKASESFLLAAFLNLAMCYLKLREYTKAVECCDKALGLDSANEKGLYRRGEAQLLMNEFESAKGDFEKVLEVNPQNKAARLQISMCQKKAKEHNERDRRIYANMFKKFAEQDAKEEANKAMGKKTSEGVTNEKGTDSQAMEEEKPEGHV

[2] = target: T2, Peptidyl-prolyl cis-trans isomerase FKBP4 (Homo sapiens, UniProt Q02790); assay: as §1, with “FKBP52” for “FKBP51”
T2 sequence (Q02790 whole entry): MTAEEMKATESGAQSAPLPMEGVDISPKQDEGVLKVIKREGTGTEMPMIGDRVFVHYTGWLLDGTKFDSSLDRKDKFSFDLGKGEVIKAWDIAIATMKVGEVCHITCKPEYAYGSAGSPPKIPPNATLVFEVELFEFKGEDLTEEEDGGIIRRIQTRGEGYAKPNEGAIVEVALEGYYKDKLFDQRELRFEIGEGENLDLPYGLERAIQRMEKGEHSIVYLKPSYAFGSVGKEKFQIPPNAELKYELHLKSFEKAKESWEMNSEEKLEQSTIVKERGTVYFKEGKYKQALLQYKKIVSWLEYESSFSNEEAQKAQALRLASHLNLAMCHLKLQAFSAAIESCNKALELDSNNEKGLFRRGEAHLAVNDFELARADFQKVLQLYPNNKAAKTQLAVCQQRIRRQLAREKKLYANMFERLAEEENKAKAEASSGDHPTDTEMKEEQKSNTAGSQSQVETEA
Outline: (§2)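 Competitive FP in 150 mM NaCl, 20 mM HEPES pH 8.0, 0.002% Triton X-100. Ligand 1:1 serially diluted in DMSO and premixed with fluorescent tracer, tracer working solution 11.9 nM (FKBP12.6, 51FK1, 52FK1) or 5.95 nM (FKBP12) before final 10-fold dilution into protein. 30 min at room temperature, read at ex/em 535/590 nm. Weighted SD from at least two independent runs.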

[3] = (§3) Selectivity ratio of Kd for displacement of fluorescent tracer 5-(3-(4-((1S,5S,6S)-10-(3,5-dichlorophenylsulfonyl)-2-oxo-3-(pyridin-3-ylmethyl)-3,10-diazabicyclo[4.3.1]decan-5-yl)-1H-1,2,3-triazol-1-yl)propylcarbamoyl)-2-(6-(dimethylamino)-3-(dimethyliminio)-3H-xanthen-9-yl)benzoate from recombinant full length C-terminal FLAG-tagged FKBP52 (unknown origin) to Kd for displacement of fluorescent tracer 5-(3-(4-((1S,5S,6S)-10-(3,5-dichlorophenylsulfonyl)-2-oxo-3-(pyridin-3-ylmethyl)-3,10-diazabicyclo[4.3.1]decan-5-yl)-1H-1,2,3-triazol-1-yl)propylcarbamoyl)-2-(6-(dimethylamino)-3-(dimethyliminio)-3H-xanthen-9-yl)benzoate from recombinant full length C-terminal FLAG-tagged FKBP51 (unknown origin)
[4] = target: Peptidyl-prolyl cis-trans isomerase FKBP1A (Homo sapiens, UniProt P62942); assay: as §1, with “FKBP12” for “FKBP51”, “([…])” for “(DE3)”; outline: as §2
[5] = as §3, with “FJBP12” for “FKBP52 (unknown origin)”
[6] = target: Peptidyl-prolyl cis-trans isomerase FKBP1B (Homo sapiens, UniProt P68106); assay: as §1, with “FKBP12.6” for “FKBP51”, “competition” for “competition binding”; outline: as §2
[7] = as §3, with “FKBP12.6” for “FKBP52”
[8] = target: T1, Peptidyl-prolyl cis-trans isomerase FKBP5; assay: Binding affinity to FKBP51 FK1 domain (unknown origin) assessed as dissociation constant at 25 degreeC by isothermal titration calorimetric analysis
Outline: (§4)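 FKBP51 FK1 domain, ITC at 25 °C in 20 mM HEPES pH 8.0, 20 mM NaCl. Standard setup: 10 μM protein in cell with 0.5% DMSO, 100 μM ligand in syringe. Reverse setup for poorly soluble ligand: 10 μM ligand in cell with 5% DMSO, 100 μM protein in syringe. 18 × 2 μL injections, one-site binding fit, triplicates, weighted SD that includes fit errors.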

[9] = target: T3, Peptidyl-prolyl cis-trans isomerase FKBP5 (Homo sapiens) (UniProt Q13451); assay: Binding affinity to FKBP51 FK1 domain (unknown origin) assessed as gibbs free energy change by isothermal titration calorimetric analysis; outline: as §4
T3 sequence (whole entry): T1 sequence (Q13451 whole entry)

[10] = target: T3, Peptidyl-prolyl cis-trans isomerase FKBP5 (Homo sapiens); assay: Binding affinity to FKBP51 FK1 domain (unknown origin) assessed as change in enthalpy by isothermal titration calorimetric analysis; outline: as §4

Chain of Peptidyl-prolyl cis-trans isomerase FKBP1B (P68106 whole entry): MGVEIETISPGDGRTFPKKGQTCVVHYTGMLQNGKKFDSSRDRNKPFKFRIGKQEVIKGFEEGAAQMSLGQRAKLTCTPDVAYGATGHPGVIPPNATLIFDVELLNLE
Chain of Peptidyl-prolyl cis-trans isomerase FKBP1A (P62942 whole entry): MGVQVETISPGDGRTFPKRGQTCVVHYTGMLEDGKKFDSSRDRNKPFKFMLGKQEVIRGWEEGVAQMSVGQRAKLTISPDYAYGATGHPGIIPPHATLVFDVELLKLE

Row | SMILES | Kd [1] [nM] | Kd [2] [nM] | Selectivity ratio [3] | Kd [4] [nM] | Selectivity ratio [5] | Kd [6] [nM] | Selectivity ratio [7] | Kd [8] [nM] | deltaG [9] [kcal/mol] | deltaH [10] [kcal/mol]
1 | COc1ccc(CC[C@H]2OC(=O)[C@@H]3CCCCN3C(=O)[C@@H](C3CCCCC3)c3cc(OC)c(OC)c(c3)OCC/C=C\COc3cccc2c3)cc1OC | 71 | > 10000 | > 141 | 139 | 2 | 116 | 1.6 |  |  | 
2 | COc1ccc(CC[C@H]2OC(=O)[C@@H]3CCCCN3C(=O)[C@@H](C3CCCCC3)c3cc(OC)c(OC)c(c3)OCCOC/C=C\COc3cccc2c3)cc1OC | 137 | > 10000 | > 73 | 345 | 2.5 | 301 | 2.2 |  |  | 
3 | COc1ccc(CC[C@H]2OC(=O)[C@@H]3CCCCN3C(=O)[C@@H](C3CCCCC3)c3cc(OC)c(OC)c(c3)OCCOCCCCOc3cccc2c3)cc1OC | 61 | > 10000 | > 164 | 135 | 2.2 | 115 | 1.9 |  |  | 
4 | COc1ccc(CC[C@H]2OC(=O)[C@@H]3CCCCN3C(=O)[C@@H](C3CCCCC3)c3cc(OC)c(OC)c(c3)OCCC(=O)CCOc3cccc2c3)cc1OC | 8 | 1400 | 175 | 38 | 4.8 | 20 | 2.5 |  |  | 
5 | COc1ccc(CC[C@H]2OC(=O)[C@@H]3CCCCN3C(=O)[C@@H](C3CCCCC3)c3cc(OC)c(OC)c(c3)OC[C@@H](O)[C@H](O)COc3cccc2c3)cc1OC | 5 | 513 | 103 | 22 | 4.4 | 9 | 1.8 | 6.9 | -11.1 | -11.3
6 | COc1ccc(CC[C@H]2OC(=O)[C@@H]3CCCCN3C(=O)[C@@H](C3CCCCC3)c3cc(OC)c(OC)c(c3)OC/C=C/COc3cccc2c3)cc1OC | 108 | 5390 | 49.9 | 212 | 1.9 | 216 | 2 |  |  | 
7 | COc1ccc(CC[C@@H](OC(=O)[C@@H]2CCCCN2C(=O)[C@H](c2cc(OC)c(OC)c(OC)c2)C2CCCCC2)c2cccc(OCC(=O)O)c2)cc1OC |  |  |  |  |  |  |  | 9.8 | -10.9 | -11.2
8 | COc1ccc(CC[C@H]2OC(=O)[C@@H]3CCCCN3C(=O)[C@@H](C3CCCCC3)c3cc(OC)c(c(OC)c3)OCCCOc3cccc2c3)cc1OC | 70 | > 10000 | > 142 | 744 | 10.6 | 446 | 6.3 |  |  | 
9 | COc1ccc(CC[C@H]2OC(=O)[C@@H]3CCCCN3C(=O)[C@@H](C3CCCCC3)c3cc(OC)c(c(OC)c3)OCCCOC/C=C/COc3cccc2c3)cc1OC | 84 | > 10000 | > 119 | 595 | 7 | 335 | 3.9 |  |  | 
10 | COc1ccc(CC[C@H]2OC(=O)[C@@H]3CCCCN3C(=O)[C@@H](C3CCCCC3)c3cc(OC)c(c(OC)c3)OCC/C=C\COc3cccc2c3)cc1OC | 88 | > 10000 | > 114 | 526 | 6 | 495 | 5.6 |  |  | 
11 | COc1ccc(CC[C@H]2OC(=O)[C@@H]3CCCCN3C(=O)[C@@H](C3CCCCC3)c3cc(OC)c(OC)c(c3)OCCCCOc3cccc2c3)cc1OC | 29 | 4460 | 154 | 113 | 3.8 | 62 | 2.1 |  |  | 
12 | COc1ccc(CC[C@H]2OC(=O)[C@@H]3CCCCN3C(=O)[C@@H](C3CCCCC3)c3cc(OC)c(c(OC)c3)OCCCOCCCCOc3cccc2c3)cc1OC | 75 | > 10000 | > 133 | 484 | 6.4 | 277 | 3.7 |  |  | 
13 | COc1ccc(CC[C@H]2OC(=O)[C@@H]3CCCCN3C(=O)[C@@H](C3CCCCC3)c3cc(OC)c(OC)c(c3)OCCC(=O)COc3cccc2c3)cc1OC | 12 | 3530 | 294 | 59 | 4.9 | 32 | 2.7 |  |  | 
14 | COc1ccc(CC[C@H]2OC(=O)[C@@H]3CCCCN3C(=O)[C@@H](C3CCCCC3)c3cc(OC)c(OC)c(c3)OCCCCCOc3cccc2c3)cc1OC | 46 | > 10000 | > 217 | 126 | 2.7 | 100 | 2.2 |  |  | 
